Most compounds without a hit are left out; they make up all but 2.4% or so of the library.
SUMO1 PPI mod: alters human SUMO1 binding to SIM partners; SUMO1 binding to a labelled peptide, TR-FRET, 1 h; inhibition, % at 20 µM; 360,000 compounds, 0.33% hits; in the data active = inhibition above about 37%
Target sequence (P63165 whole entry, looked up): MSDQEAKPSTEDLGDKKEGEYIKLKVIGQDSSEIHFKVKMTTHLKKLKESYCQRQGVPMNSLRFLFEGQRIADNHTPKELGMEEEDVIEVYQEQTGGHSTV
NadD block: NadD (S. aureus) enzyme inhibition; inhibition, % at 20 µM; 360,000 compounds, 0.78% hits; purified NadD enzyme, colorimetric absorbance read-out; in the data active = inhibition above about 26%
Scp1 inh: blocks human Scp-1 phosphatase activity | Q9GZU7 | AID 493091 | 340,000 compounds, 0.88% hits | Recombinant Scp1, phosphopeptide, malachite green phosphate absorbance | inhibition, % at 20 µM;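 active = inhibition above about 50% at 20 µM, limit read from the data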;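 note: plate controls were DMSO wells with enzyme for no effect and wells lacking enzyme for full effect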
Target sequence (Q9GZU7 76-261 limits assumed): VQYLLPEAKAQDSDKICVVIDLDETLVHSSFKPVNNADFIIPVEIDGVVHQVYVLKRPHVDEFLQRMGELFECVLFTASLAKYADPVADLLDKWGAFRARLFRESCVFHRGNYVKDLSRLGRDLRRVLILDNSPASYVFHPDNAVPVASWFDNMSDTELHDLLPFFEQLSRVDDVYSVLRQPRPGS
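Assay system: SCP-1 catalytic fragment, aa 76-261 | Buffer or medium: Tris acetate buffer pH 5.5 with MgCl2 and Tween-20 | Compound: One concentration, 20 µM, with 1.0% DMSO | Also added: Phospho 17-mer peptide substrate | Signal: Absorbance at 630 nm | Incubation: 45 min enzyme reaction at room temperature | Measure: % inhibition of SCP-1 phosphate liberation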
STEP inh: blocks human striatal-enriched tyrosine phosphatase | P54829 | recombinant STEP, OMFP fluorogenic substrate, fluorescence | inhibition, % at 20 µM | 360,000 compounds, 0.25% hits | AID 588621;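 active = inhibition at 20 µM, scaled per plate between control wells, above about 37%, limit read from the data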;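 note: 0% = DMSO with enzyme and substrate and 100% = substrate only without enzyme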
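Assay system: isolated STEP enzyme. Buffer or medium: pH 6.0 Bis-Tris with DTT and Tween 20. Also added: fluorogenic phosphatase substrate OMFP at 25 µM final. Dosing: 20 µM, 1% DMSO. Timing: 20 min reaction, room temperature, in the dark. Measured by: fluorescence intensity, excitation 480 nm, emission 540 nm. Evaluation: normalized % inhibition.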
DNMT1 block: DNMT1 (human) enzyme inhibition | P26358 | DNMT1 molecular beacon, Hinp1I cleavage, fluorescence | inhibition (reported as % activation of signal), % at 10 µM | 360,000 compounds, 0.83% hits; in the data active = inhibition above about 50%
LMPTP inh: LMPTP (human) inhibition; P24666; recombinant LMPTP-A, OMFP fluorogenic substrate, fluorescence intensity; inhibition, % at 20 µM; 360,000 compounds, 0.22% hits;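 active = compounds that cut the enzyme signal by at least half of the control window in the single-dose screen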;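 note: plate controls were DMSO wells with enzyme plus substrate for no effect and substrate without enzyme for full effect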
Target sequence (P24666 whole entry, looked up): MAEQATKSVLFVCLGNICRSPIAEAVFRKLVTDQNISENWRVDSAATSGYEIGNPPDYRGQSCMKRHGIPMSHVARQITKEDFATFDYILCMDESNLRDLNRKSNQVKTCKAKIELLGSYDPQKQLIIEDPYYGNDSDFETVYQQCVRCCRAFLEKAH
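Test system: LMPTP-A phosphatase enzyme; input: 0.625 nM LMPTP-A final; reagent: OMFP substrate, 400 µM final; compound dosing: 20 µM single dose, 3% DMSO; incubation: 50 min dark incubation at room temperature; measured by: endpoint fluorescence intensity from OMFP dephosphorylation; measure: % inhibition relative to no-enzyme and uninhibited control wells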
Active calls of the source: *; x = no result shown.

SMILES	SUMO1 PPI mod	NadD block	Scp1 inh	STEP inh	DNMT1 block	LMPTP inh
O=C(CSc1nnc(-c2ccco2)o1)c1ccc(F)c(F)c1	-2	-4	-5	0	-1	0
CCN1CCN(c2ccc(Nc3ccnc4ccccc34)cc2)CC1	-28	-9	-2	-3	7	67*
Nc1nnc(CC(=O)N/N=C/c2ccc(-c3ccc(F)cc3)o2)s1	-22	-2	1	3	-3	2
O=C(COc1ccc(Cl)cc1Cl)NN1C(=O)/C(=C\c2ccc(Cl)cc2)SC1=S	5	33*	1	0	11	-1
O=C(CSc1nc2nn(-c3ccccc3)c(=O)c-2c2n1CCCCC2)Nc1ccc(F)c(F)c1	-15	39*	-12	2	-11	3
C=CCn1c(SCc2c(Cl)cccc2Cl)nnc1-c1cccnc1	1	1	-1	3	0	0
CCN1/C(=C/c2ccc3cc(C)ccc3[n+]2CC)Sc2cc(C)c(C)cc21	-55	26	19	0	-5	65*
C#CCOCCOCCOCCNc1nc(N2CCN(C(=O)CCCCCCCCCCNC(=O)[C@H](CCCCN)n3cc(C[C@@H](C)CC)nn3)CC2)nc(N2CCN(C(=O)CCCCCCCCCCNC(=O)[C@H](CCCCN)n3cc(C[C@@H](C)CC)nn3)CC2)n1	67*	48*	53*	12	-127	4
CCCOc1cc(N)ccc1C(=O)OCCN(CC)CC	1	1	-4	1	0	-2
O=C(Oc1ccc2ccc(=O)oc2c1)c1ccccc1	8	-2	-5	5	4	7
S=C(NCCCN1CCOCC1)NCCCN1CCOCC1	-2	-2	-2	94*	-1	-7
CC1OC2CC(=O)OC2C2=C1C(=O)c1c(O)cccc1C2=O (centres undefined)	3	2	x	9	75*	18
CCOc1ccc(N(C(=O)/C=C/C(=O)Nc2cc(C)on2)C(C(=O)NC2CCCC2)c2ccccc2C)cc1 (centres undefined)	3	3	-5	-1	-6	2
NS(=O)(=O)c1ccc(N=Nc2c(O)c(C(=O)O)cc3ccccc23)cc1	-22	31*	17	9	-28	16
Cc1ccc(Cn2c(=N)c(C(=O)NCC3CCCO3)cc3c(=O)n4ccccc4nc32)cc1 (centres undefined)	-36	0	6	1	1	1
COCCNC(=O)C1=C(N)C(C(=O)Nc2ccc(C)c(S(=O)(=O)N3CCCCC3)c2)SC1=Nc1ccc(C)cc1C (centres undefined)	-3	50*	5	1	-23	4
CCc1c(C)nc2ncnn2c1N1CCCC(C(=O)NCCc2ccc(OC)cc2)C1 (centres undefined)	1	4	-2	0	5	0
COc1ccc(N2CCN(CC(O)COc3ccc(C)c(C)c3)CC2)cc1 (centres undefined)	-3	-6	-5	-3	-3	-1
O=C(O)CCCN1C(=O)/C(=C/C=C/c2ccco2)SC1=S	103*	1	97*	54*	87*	35
Nc1[nH]n2c(=O)cc(-c3ccccc3)nc2c1N=Nc1ccccc1	-7	31*	-5	5	-12	14
Cc1ccnc(NC(=O)CCN2C(=O)c3ccccc3S2(=O)=O)n1	-1	0	-4	3	1	-1
OCC[C@@H]1C[C@H](O)[C@@H](O)[C@@]2(Cc3ccccc3CCO2)O1	2	1	-3	-1	5	-3
C#CCOCCOCCOCCNc1nc(N2CCN(C(=O)CCCCCCCCCCNC(=O)[C@@H](CCSC)n3cc(CCO)nn3)CC2)nc(N2CCN(C(=O)CCCCCCCCCCNC(=O)[C@H]([C@@H](C)CC)n3cc(CCCCN=C(N)N)nn3)CC2)n1	90*	68*	38	9	-86	13
CCOc1cc(/C=C2\C(=O)ON=C2C)ccc1OCc1ccccc1	40*	11	-18	1	8	-1
CN(C)CCCNC(=O)N1c2ccccc2C=Cc2ccccc21	0	-4	-5	5	-1	-4
SMILES	SUMO1 PPI mod	NadD block	Scp1 inh	STEP inh	DNMT1 block	LMPTP inh
C[C@H](CO)N1C[C@H](C)[C@H](CN(C)S(=O)(=O)c2cn(C)cn2)Oc2ccc(NC(=O)Nc3ccc(C(F)(F)F)cc3)cc2CC1=O	-2	-9	-4	-2	-10	0
COc1cc(/C=N\NC(=O)c2ccc(-c3ccccc3)cc2)ccc1OCC(N)=O	0	-4	5	36	16	1
COc1ccc(-n2c(SCC(N)=O)nnc2-c2ccc(NS(=O)(=O)c3ccc(C)cc3)cc2)cc1	2	7	3	-1	-6	0
O=C(OCC(=O)N1CCN(C(=O)c2ccco2)CC1)c1cc(-c2ccc(Cl)c(Cl)c2Cl)nc2ccccc12	64*	13	-7	2	-13	3
O=C(NN1C(=O)/C(=C/C=C/c2ccco2)SC1=S)c1ccccc1O	77*	40*	74*	14	91*	61*
O=C1S/C(=C\c2ccc(O)c([N+](=O)[O-])c2)C(=O)N1c1ccccc1Cl	-15	-3	-8	6	-5	-10
CC(C)C[C@H]1CNC(=S)N1CC1CCCN1C[C@H](CC(C)C)N1C[C@H](CC(C)C)N(CC2CCCCCC2)C1=S (some centres undefined)	-2	10	7	1	12	0
O=C(c1ccccc1)N1CCC(c2nc3c(nnn3Cc3ccco3)c(=O)[nH]2)CC1	53*	0	3	1	6	-1
CCN(CC)Cc1cc(O)c(CN(CC)CC)cc1O	19	31*	3	3	9	3
Cc1cc(C)c2c(c1)NC(c1cc3c(cc1Br)OCO3)C1CC=CC21 (centres undefined)	0	37*	4	2	-5	1
COc1ccc(C(=O)Nc2nc3ccc(OC)cc3s2)cc1	-1	-4	4	-3	-2	1
O=S(=O)(Nc1cc(Sc2ncn[nH]2)c(O)c2ccccc12)c1ccccc1	85*	16	17	3	24	9
CCOC(=O)N1CCC(N(CCN(C)C)C(=S)Nc2ccccc2OC)CC1	-3	-6	-11	3	2	-7
COc1ccc(-n2c(C)cc(-c3csc(N)n3)c2C)cc1	-7	33*	3	-3	-30	7
O=C(O)c1cc(O)c2c(c1)[C@@H]([C@H]1c3cc(C(=O)O)cc(O)c3C(=O)c3c(O[C@@H]4O[C@H](CO)[C@@H](O)[C@H](O)[C@H]4O)cccc31)c1cccc(O[C@@H]3O[C@H](CO)[C@@H](O)[C@H](O)[C@H]3O)c1C2=O	x	x	86*	x	x	x
O=[N+]([O-])c1ccc(/C=N/Nc2ncc(Br)cn2)cc1	4	5	2	19	14	14
COc1ccc(CNc2nc(-c3ccccc3)nc3ccccc23)cc1OC	3	-4	-6	-1	-6	63*
CCN(CC)CCNC(=O)C1(c2ccccc2)CCCCC1	47*	2	-7	-2	-1	14
Cc1nnc(Sc2cc(C(=O)NCCCOC(C)C)c3ccccc3n2)s1	-8	-2	-2	1	1	-1

Bioassay records as filed in PubChem BioAssay.
